Laboratory results from ChEMBL document CHEMBL1147872, “Syntheses of new tetrasubstituted thiophenes as novel anti-inflammatory agents” (Eur J Med Chem, 2007).
Values after ≈ are worked out from the molar mass of the structure shown. Active and inactive are the calls of the source. The calls are words filed in the database; no cut-off is given here.

Key:
Type in all cases: functional
[1] = Antioxidant activity assessed as nitric oxide radical scavenging activity at 5 ug/ml after 150 mins
Summary of the method: (§1)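 Sodium nitroprusside (10 mmol) in PBS at physiological pH was incubated with sample at 25 °C for 150 min in a 3 ml reaction. Aliquots taken every 30 min were mixed 1:1 with Griess reagent (1% sulphanilamide, 0.1% naphthylethylenediamine in 2% H3PO4), and absorbance was read at 546 nm. Runs were done in triplicate, and % scavenging was calculated against the blank.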

[2] = Inhibition of nitric oxide radical scavenging activity; summary of the method: as §1
Rattus norvegicus [3] = assay: Antiinflammatory activity in Albino rat assessed as protection against carrageenan-induced hind paw oedema at 40 mg/kg, po after 3 hrs
Summary of the method: (§2)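 Rats (150–250 g, either sex) were fasted 18 h and grouped in sixes. Compounds or standards were given orally as a suspension in 5% DMSO. After 1 h, 0.1 ml of 1% carrageenin was injected subplantar into the right hind paw. Paw volume was read by mercury plethysmometer at once and at 3 h. % protection = 100(1−Vt/Vc) versus vehicle.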

Rattus norvegicus [4] = assay: Antiinflammatory activity in Albino rat assessed as protection against carrageenan-induced hind paw oedema at 10 mg/kg, po after 3 hrs; summary of the method: as §2
[5] = Antioxidant activity assessed as nitric oxide radical scavenging activity at 25 ug/ml after 150 mins; summary of the method: as §1
[6] = Antioxidant activity assessed as nitric oxide radical scavenging activity at 35 ug/ml after 150 mins; summary of the method: as §1
Mus musculus = assay: Analgesic activity in Albino mouse assessed as protection against acetic acid-induced writhing at 10 mg/kg, ip within 30 mins; settings: route intraperitoneal
Summary of the method: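 Mice (20–25 g, either sex) starved 16 h, six per group, given 10 mg/kg i.p.; vehicle control received 1% DMSO at 0.5 ml/100 g. After 1 h, 0.1 ml of 3% acetic acid was given. Writhes were counted over 30 min, and the group mean was expressed as % inhibition versus control. Student's t-test was used.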

[7] = Antioxidant activity assessed as nitric oxide radical scavenging activity at 20 ug/ml after 150 mins; summary of the method: as §1
[8] = Antioxidant activity assessed as nitric oxide radical scavenging activity at 15 ug/ml after 150 mins; summary of the method: as §1
[9] = Antioxidant activity assessed as nitric oxide radical scavenging activity at 10 ug/ml after 150 mins; summary of the method: as §1
Rattus norvegicus [10] = assay: Antiinflammatory activity in Albino rat assessed as protection against carrageenan-induced hind paw oedema at 20 mg/kg, po after 3 hrs; summary of the method: as §2
[11] = Antioxidant activity assessed as nitric oxide radical scavenging activity at 30 ug/ml after 150 mins; summary of the method: as §1

IC50 [2]	Compound	Activity [1]	Activity [2]	Activity (Rattus norvegicus [3])	Activity (Rattus norvegicus [4])	Activity [5]	Activity [6]	Activity (Mus musculus)	Activity [7]	Activity [8]	Activity [9]	Activity (Rattus norvegicus [10])	Activity [11]
	COc1ccc(C(=O)c2sc(Nc3ccc(Cl)cc3)c(C(=O)O)c2C)cc1	inactive	inactive	43%	49%	inactive	inactive	30%	inactive	inactive	inactive	49%	inactive
	COC(=O)c1c(Nc2ccc(Cl)cc2)sc(/C(=N\O)c2ccc(C)cc2)c1C			42%	13%							29%	
	COC(=O)c1c(Nc2ccc(C)cc2)sc(C(=O)c2ccc(C)cc2)c1C	inactive	inactive	37%	32%	inactive	inactive	22%	inactive	inactive	inactive	36%	inactive
	COC(=O)c1c(Nc2ccc(Cl)cc2)sc(C(=O)c2ccc(OC)cc2)c1C	inactive	inactive	39%	42%	inactive	inactive	60%	inactive	inactive	inactive	40%	inactive
72.21 µg/mL (≈ 175 µM)	COC(=O)c1c(Nc2ccc(OC)cc2)sc(C(=O)c2ccc(OC)cc2)c1C	4.29%		76%	71%	15.4%	25.1%	40%	12%	7.8%	5.9%	72%	20.5%
36.57 µg/mL (≈ 92 µM)	COc1ccc(Nc2sc(C(=O)c3ccc(OC)cc3)c(C)c2C(=O)O)cc1	20.1%		69%	72%	38.5%	51%	22%	32.5%	30.6%	23.5%	75%	41.2%
	COC(=O)c1c(Nc2ccc(Cl)cc2)sc(/C(=N/O)c2ccc(OC)cc2)c1C			30%	3%							12%	
	COC(=O)c1c(Nc2ccc(Cl)cc2)sc(C(=O)c2ccc(C)cc2)c1C	inactive	inactive	26%	34%	inactive	inactive	43%	inactive	inactive	inactive	66%	inactive
	Cc1ccc(Nc2sc(C(=O)c3ccc(C)cc3)c(C)c2C(=O)O)cc1	inactive	inactive	38%	35%	inactive	inactive	18%	inactive	inactive	inactive	38%	inactive
	Cc1ccc(C(=O)c2sc(Nc3ccc(F)cc3)c(C(=O)O)c2C)cc1	inactive	inactive	42%	38%	inactive	inactive	22%	inactive	inactive	inactive	44%	inactive
171.43 µg/mL (≈ 469 µM)	COC(=O)c1c(Nc2ccccc2)sc(C(=O)c2ccc(C)cc2)c1C	2.08%		53%	43%	8.16%	10.2%	27%	6.06%	4.59%	3.16%	49%	9.35%
74.17 µg/mL (≈ 186 µM)	COC(=O)c1c(Nc2ccc(F)cc2)sc(C(=O)c2ccc(OC)cc2)c1C	5.28%		58%	36%	20.2%	25.6%	40%	18.1%	15.2%	14%	53%	23.2%
	Cc1ccc(C(=O)c2sc(Nc3ccc(Cl)cc3)c(C(=O)O)c2C)cc1	inactive	inactive	59%	63%	inactive	inactive	24%	inactive	inactive	inactive	68%	inactive
259.47 µg/mL (≈ 738 µM)	Cc1ccc(C(=O)c2sc(Nc3ccccc3)c(C(=O)O)c2C)cc1	0.26%		42%	45%	4.35%	5.55%	17%	2.68%	1.25%	0.85%	47%	5.13%
118.32 µg/mL (≈ 307 µM)	COc1ccc(C(=O)c2sc(Nc3ccc(F)cc3)c(C(=O)O)c2C)cc1	0.1%		54%	57%	8.36%	12.8%	28%	3.58%	1.98%	0.98%	57%	10.5%
	COC(=O)c1c(Nc2ccc(C)cc2)sc(C(=O)c2ccc(OC)cc2)c1C	inactive	inactive	70%	50%	inactive	inactive	45%	inactive	inactive	inactive	63%	inactive
	CC(C)Cc1ccc(C(C)C(=O)O)cc1 (stereo unspecified) [IBUPROFEN]							60%				33%	
30.08 µg/mL (≈ 78.9 µM)	COC(=O)c1c(Nc2ccccc2)sc(C(=O)c2ccc(OC)cc2)c1C	13.3%		73%	69%	36.9%	63%	55%	32.4%	28.6%	18%	70%	48.1%
	COC(=O)c1c(Nc2ccccc2)sc(/C(=N/O)c2ccc(OC)cc2)c1C			34%	5%							38%	
25.2 µg/mL (≈ 68.6 µM)	COc1ccc(C(=O)c2sc(Nc3ccccc3)c(C(=O)O)c2C)cc1	19.6%		70%	79%	52.6%	61.2%	30%	41.2%	36.5%	24.7%	80%	59.5%
	COC(=O)c1c(Nc2ccc(F)cc2)sc(/C(=N/O)c2ccc(OC)cc2)c1C			30%	20%							25%	
	COC(=O)c1c(Nc2ccc(F)cc2)sc(C(=O)c2ccc(C)cc2)c1C	inactive	inactive	23%	38%	inactive	inactive	37%	inactive	inactive	inactive	46%	inactive
	COc1ccc(C(=O)c2sc(Nc3ccc(C)cc3)c(C(=O)O)c2C)cc1	inactive	inactive	62%	56%	inactive	inactive	26%	inactive	inactive	inactive	63%	inactive
	COC(=O)c1c(Nc2ccccc2)sc(/C(=N/O)c2ccc(C)cc2)c1C			30%	13%							21%	
	COC(=O)c1c(Nc2ccc(C)cc2)sc(/C(=N/O)c2ccc(OC)cc2)c1C			30%	22%							27%	
